Tests used:
CCRF-CEM [1] = assay: Cytotoxicity against human CCRF-CEM cells after 72 hrs by AlamarBlue assay; format: functional, cell-based
Procedure, shortened: (§1)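 Growth inhibition read by alamarBlue. After reagent addition, plates were held 6 h at 37 °C and absorbance read at 570 and 600 nm. IC50 was derived from dose-response curves over 6 or 7 drug concentrations by the median-effect method. Values are mean and STDEV of three to six independent experiments.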

CCRF-CEM [2] = assay: Cytotoxicity against human vinblastine-resistant CCRF-CEM cells after 72 hrs by AlamarBlue assay; format: functional, cell-based; procedure, shortened: as §1
PC-3 = assay: Cytotoxicity against human PC3 cells after 72 hrs by AlamarBlue assay; format: functional, cell-based; settings: PC-3, 72 h; procedure, shortened: as §1
[3] = Cytotoxicity against human H460 cells after 72 hrs by AlamarBlue assay; format: functional, cell-based; settings: NCI-H460, 72 h; procedure, shortened: as §1
[4] = Cytotoxicity against human H1299 cells after 72 hrs by AlamarBlue assay; format: functional, cell-based; settings: NCI-H1299, 72 h; procedure, shortened: as §1
HCT-116 = assay: Cytotoxicity against human HCT116 cells after 72 hrs by AlamarBlue assay; format: functional, cell-based; settings: HCT-116, 72 h; procedure, shortened: as §1
CCRF-CEM [5] = assay: Ratio of IC50 for human vinblastine-resistant CCRF-CEM cells to IC50 for human CCRF-CEM cells; format: functional
Procedure, shortened: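 Ratio of alamarBlue IC50 values, determined in the CCRF-CEM/VBL vinblastine-resistant subline and in the parental CCRF-CEM line.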

## Cc1cccc(Nc2cc(-c3ccccc3)nc3ccc(NC(=O)Nc4ccc(N(CCCl)CCCl)cc4)cc23)c1
CCRF-CEM [1]
  IC50: 1840 nM
CCRF-CEM [2]
  IC50: 4150 nM
PC-3
  IC50: 1230 nM
[3]
  IC50: 2090 nM
[4]
  IC50: 1420 nM
HCT-116
  IC50: 1800 nM
CCRF-CEM [5]
  Ratio IC50: 2.25

## Cc1cc(Nc2ccc(Br)cc2)c2cc(NC(=O)Nc3ccc(N(CCCl)CCCl)cc3)ccc2n1
CCRF-CEM [1]
  IC50: 520 nM
CCRF-CEM [2]
  IC50: 9530 nM
PC-3
  IC50: 1750 nM
[3]
  IC50: 910 nM
[4]
  IC50: 1350 nM
HCT-116
  IC50: 800 nM
CCRF-CEM [5]
  Ratio IC50: 18.33

## Cc1cc(Nc2cccc(C(F)(F)F)c2)c2cc(NC(=O)Nc3ccc(N(CCCl)CCCl)cc3)ccc2n1
CCRF-CEM [1]
  IC50: 590 nM
CCRF-CEM [2]
  IC50: 5960 nM
PC-3
  IC50: 1420 nM
[3]
  IC50: 850 nM
[4]
  IC50: 1480 nM
HCT-116
  IC50: 620 nM
CCRF-CEM [5]
  Ratio IC50: 10.1

## Cc1cc(Nc2ccc(F)c(Br)c2)c2cc(NC(=O)Nc3ccc(N(CCCl)CCCl)cc3)ccc2n1
CCRF-CEM [1]
  IC50: 400 nM
CCRF-CEM [2]
  IC50: 10200 nM
PC-3
  IC50: 1320 nM
[3]
  IC50: 820 nM
[4]
  IC50: 1280 nM
HCT-116
  IC50: 630 nM
CCRF-CEM [5]
  Ratio IC50: 25.45

## Cc1cc(Nc2ccc(Cl)cc2)c2cc(NC(=O)Nc3ccc(N(CCCl)CCCl)cc3)ccc2n1
CCRF-CEM [1]
  IC50: 730 nM
CCRF-CEM [2]
  IC50: 8180 nM
PC-3
  IC50: 1360 nM
[3]
  IC50: 840 nM
[4]
  IC50: 1310 nM
HCT-116
  IC50: 770 nM
CCRF-CEM [5]
  Ratio IC50: 11.21

## COc1cccc(Nc2cc(-c3ccccc3)nc3ccc(NC(=O)Nc4ccc(N(CCCl)CCCl)cc4)cc23)c1
CCRF-CEM [1]
  IC50: 790 nM
CCRF-CEM [2]
  IC50: 2710 nM
PC-3
  IC50: 2210 nM
[3]
  IC50: 1890 nM
[4]
  IC50: 2130 nM
HCT-116
  IC50: 1350 nM
CCRF-CEM [5]
  Ratio IC50: 3.43

## Cc1cc(Nc2ccccc2)c2cc(NC(=O)Nc3ccc(N(CCCl)CCCl)cc3)ccc2n1
CCRF-CEM [1]
  IC50: 440 nM
CCRF-CEM [2]
  IC50: 11500 nM
PC-3
  IC50: 1490 nM
[3]
  IC50: 1370 nM
[4]
  IC50: 1730 nM
HCT-116
  IC50: 830 nM
CCRF-CEM [5]
  Ratio IC50: 26.15

## COc1cc(Nc2cc(C)nc3ccc(NC(=O)Nc4ccc(N(CCCl)CCCl)cc4)cc23)cc(OC)c1OC
CCRF-CEM [1]
  IC50: 800 nM
CCRF-CEM [2]
  IC50: > 100000 nM
PC-3
  IC50: 3460 nM
[3]
  IC50: 3740 nM
[4]
  IC50: 2540 nM
HCT-116
  IC50: 1810 nM
CCRF-CEM [5]
  Ratio IC50: >125

## CNc1cc(C)nc2ccc(NC(=O)Nc3ccc(N(CCCl)CCCl)cc3)cc12
CCRF-CEM [1]
  IC50: 390 nM
CCRF-CEM [2]
  IC50: > 100000 nM
PC-3
  IC50: 2510 nM
[3]
  IC50: 9370 nM
[4]
  IC50: 5400 nM
HCT-116
  IC50: 1280 nM
CCRF-CEM [5]
  Ratio IC50: >256

## Cc1cc(Nc2ccc(F)c(Cl)c2)c2cc(NC(=O)Nc3ccc(N(CCCl)CCCl)cc3)ccc2n1
CCRF-CEM [1]
  IC50: 540 nM
CCRF-CEM [2]
  IC50: 9830 nM
PC-3
  IC50: 1780 nM
[3]
  IC50: 1400 nM
[4]
  IC50: 1070 nM
HCT-116
  IC50: 830 nM
CCRF-CEM [5]
  Ratio IC50: 18.2

Reference: ChEMBL document CHEMBL3286279, “The synthesis and biological evaluation of new DNA-directed alkylating agents, phenyl N-mustard-4-anilinoquinoline conjugates containing a urea linker” (Eur J Med Chem, 2014)
